27 compounds from ChEMBL document CHEMBL6092128, “2-Aryl-1-hydroxyimidazoles possessing antiviral activity against a wide range of orthopoxviruses, including the variola virus” (RSC Med Chem, 2024) can be followed below.

Data set [1] is described as follows: Cytotoxicity against African green monkey Vero cells assessed as cell destruction incubated for 4 days by neutral red dye uptake based spectrophotometric analysis. The class given is toxicity. The settings on record: chlorocebus sabaeus, time 4 day. The method, boiled down:
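Uninfected confluent Vero monolayers in DMEM with 2% FBS were exposed to 3-fold compound dilutions, final 300 to 0.14 μg mL−1 (some from 600), in triplicate rows for 4 days at 37 °C. Viable cells were measured by neutral red uptake (1.5 h), acid phosphate/ethanol extraction and OD 490 nm. CC50 was taken from semilog concentration–OD curves and recalculated to μM.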

The next data set has as its system Vaccinia virus. The data set can be described thus: Antiviral activity against Vaccinia virus Copenhagen infected in African green monkey Vero cells assessed as inhibition of virus-induced cytotoxicity incubated for 4 days by neutral red dye uptake based spectrophotometric analysis. The class given is functional, organism-based, Orthopoxvirus vaccinia.
Data set [2] is described as follows: Selectivity index, ratio of CC50 for cytotoxicity against African green monkey Vero cells to IC50 for antiviral activity against Vaccinia virus Copenhagen infected in African green monkey Vero cells. The class given is toxicity, cell-based. The settings on record: read-out: Ratio CC50/IC50.
A further data set deals with Cowpox virus. The data set can be described thus: Antiviral activity against Cowpox virus Grishak infected in African green monkey Vero cells assessed as inhibition of virus-induced cytotoxicity incubated for 4 days by neutral red dye uptake based spectrophotometric analysis. The class given is functional, organism-based. As to conditions: 96 h.
Data set [3] is described as follows: Selectivity index, ratio of CC50 for cytotoxicity against African green monkey Vero cells to IC50 for antiviral activity against Variola virus India3a infected in African green monkey Vero cells. The class given is toxicity, cell-based. The settings on record: read-out: Ratio CC50/IC50.
A short description of data set [4]: Selectivity index, ratio of CC50 for cytotoxicity against African green monkey Vero cells to IC50 for antiviral activity against Cowpox virus Grishak infected in African green monkey Vero cells. The class given is toxicity, cell-based. The settings on record: read-out: Ratio CC50/IC50.
The test system of a further data set is Variola virus. Description: Antiviral activity against Variola virus India3a infected in African green monkey Vero cells assessed as inhibition of virus-induced cytotoxicity incubated for 4 days by neutral red dye uptake based spectrophotometric analysis. The class given is functional, organism-based. As to conditions: 96 h.
In the next data set the test system is Ectromelia virus. Description: Antiviral activity against Ectromelia virus K-1 infected in African green monkey Vero cells assessed as inhibition of virus-induced cytotoxicity incubated for 4 days by neutral red dye uptake based spectrophotometric analysis. The class given is functional, organism-based. As to conditions: K-1, Vero, 96 h.
Data set [5] can be described thus: Selectivity index, ratio of CC50 for cytotoxicity against African green monkey Vero cells to IC50 for antiviral activity against Ectromelia virus K-1 infected in African green monkey Vero cells. The class given is toxicity, cell-based. As to conditions: read-out: Ratio CC50/IC50.
The mark [6] stands for this setting: Orthopoxvirus vaccinia, Copenhagen, Vero, 96 h, read-out: IC50.

As usually defined, the CC50 is the concentration that lowers cell viability or growth by half. As usually defined, the IC50 is the concentration at which inhibition is half-maximal. On to `COc1ccc(-c2nc(C)c(C(C)=O)n2O)cc1`, for which the CC50 at 96 h in data set [1] is 614 µM. Also, the IC50 with Vaccinia virus (setting [6]) turned out to be 17.9 µM. For the same compound, the selectivity ratio in data set [2] is 34.

With `O=C(NNC(=O)C1C2C=CC(C3CC23)C1C(=O)O)c1ccc(C(F)(F)F)cc1` (stereo unspecified), the half-inhibitory concentration (IC50) turned out to be 0.009 µM in the data set with Cowpox virus, 0.008 µM in the data set with Variola virus, 0.008 µM in the data set with Vaccinia virus (setting [6]) and 0.008 µM in the data set on Ectromelia virus. Moreover, the selectivity ratio was found to be 149000 in data set [3], 133000 in [4], 149000 in [5] and 149000 in [2].

Take `COn1c(-c2ccc([N+](=O)[O-])cc2)nc2c1C(=O)CC(C)(C)C2`: the IC50 in the data set with Cowpox virus was 17.9 µM; with Variola virus it was 3.96 µM; in the data set on Vaccinia virus (setting [6]), 3.96 µM; in the data set with Ectromelia virus, 12.5 µM. The selectivity ratio turned out to be 291 in [3], 65 in data set [4], 92 in data set [5] and 291 in data set [2]. For the same compound, in data set [1], the CC50 at 96 h is 1150 µM.

Turning to `Cc1ccc(C)c(COn2c(-c3ccc([N+](=O)[O-])cc3)nc3c2C(=O)CC(C)(C)C3)c1`, the IC50 in the data set with Cowpox virus is 32.3 µM; in the data set on Vaccinia virus (setting [6]) it was 1.34 µM; with Ectromelia virus it was 14.4 µM. Moreover, the CC50 at 96 h in data set [1] came to 105 µM. Also, the selectivity ratio in data set [4] was under 8; in [5] it was under 8; in data set [2] it was 79.

Take `COn1c(-c2ccc(N(C)C)cc2)nc(C)c1C(C)=O`: the CC50 at 96 h in data set [1] was determined as 197 µM. Moreover, in the data set with Vaccinia virus (setting [6]), the IC50 amounted to 62.1 µM. For the same compound, the selectivity ratio in data set [2] is under 8.

As for `CC1(C)CC(=O)c2c(n(Cc3ccccc3)c(-c3ccc([N+](=O)[O-])cc3)[n+]2[O-])C1`, in data set [1], the CC50 at 96 h was found to be 359 µM. Moreover, the IC50 in the data set with Vaccinia virus (setting [6]) was 27.7 µM. For the same compound, the selectivity ratio in data set [2] worked out at 13.

On to `CC1(C)CC(=O)c2c(nc(-c3ccc(C#N)cc3)n2O)C1`, for which the IC50 in the data set with Cowpox virus is 17.1 µM; with Variola virus, 1.45 µM; with Vaccinia virus (setting [6]), 0.498 µM; with Ectromelia virus, 2.49 µM. Besides, the selectivity ratio in data set [3] stood at 120; in data set [4], 10; in [5], 70; in data set [2] it was 351. In data set [1], the CC50 at 96 h worked out at 175 µM.

As for `COn1c(-c2ccc(C#N)cc2)nc(C)c1C(C)=O`, the CC50 at 96 h in data set [1] is 1060 µM. In addition, the IC50 in the data set with Vaccinia virus (setting [6]) came to 228 µM. Further, the selectivity ratio in data set [2] is under 8.

On to `CC(=O)c1c(C)n(C)c(-c2ccc(C#N)cc2)[n+]1[O-]`, for which the CC50 at 96 h in [1] came to 1510 µM. Besides, the IC50 result in the data set with Vaccinia virus (vero) was “Not_active”.

`CC1(C)CC(=O)c2c(nc(-c3ccc([N+](=O)[O-])cc3)n2OCc2ccc(Cl)c(Cl)c2)C1`: the IC50 was 7.04 µM with Cowpox virus, 0.61 µM in the data set with Vaccinia virus (setting [6]) and 1.8 µM in the data set on Ectromelia virus. Moreover, the CC50 at 96 h in data set [1] worked out at 109 µM. Also, the selectivity ratio in data set [4] was 15; in data set [5], 60; in data set [2] it was 178.

Take `COn1c(-c2ccc(C#N)cc2)nc2c1C(=O)CC(C)(C)C2`: in data set [1], the 50% cytotoxic concentration (CC50) at 96 h turned out to be 757 µM. In addition, in the data set on Vaccinia virus (setting [6]), the IC50 was 28.5 µM. The selectivity ratio in data set [2] is 27.

Consider `CC1(C)CC(=O)c2c(nc(-c3ccc([N+](=O)[O-])cc3)n2OCc2ccccc2Br)C1`, for which the IC50 with Cowpox virus came out at 29.1 µM; in the data set on Vaccinia virus (setting [6]), 2.91 µM; with Ectromelia virus, 28.7 µM. In addition, in [1], the CC50 at 96 h amounted to 100 µM. In addition, the selectivity ratio in [4] is under 8; in data set [5], under 8; in data set [2], 34.

`CC1(C)CC(=O)c2c(nc(-c3ccc([N+](=O)[O-])cc3)n2OCc2c(F)cccc2F)C1`: the IC50 in the data set with Cowpox virus came out at 7.39 µM; with Vaccinia virus (setting [6]), 1.22 µM; with Ectromelia virus, 4.49 µM. In addition, the CC50 at 96 h in data set [1] was found to be 51.7 µM. In addition, the selectivity ratio is under 8 in [4], 12 in [5] and 43 in data set [2].

With `CC(=O)c1c(C)nc(-c2ccc(C#N)cc2)n1O`, the CC50 at 96 h in data set [1] was 84.6 µM. Further, the IC50 in the data set on Vaccinia virus (setting [6]) is 1.12 µM. For the same compound, the selectivity ratio in [2] stood at 76.

Take `CC1(C)CC(=O)c2c(nc(-c3ccc(C(F)(F)F)cc3)n2O)C1`: the IC50 in the data set on Cowpox virus came out at 2.41 µM; in the data set with Variola virus, 0.18 µM; with Vaccinia virus (setting [6]) it was 0.154 µM; in the data set with Ectromelia virus, 0.49 µM. Also, the selectivity ratio in data set [3] turned out to be 257; in data set [4] it was 19; in [5] it was 94; in data set [2], 300. Besides, in [1], the CC50 at 96 h stood at 46.2 µM.

As for `CC(=O)c1c(C)nc(-c2ccc(C(F)(F)F)cc2)n1O`, the CC50 at 96 h in [1] is 3.87 µM. In the data set with Vaccinia virus (setting [6]), the IC50 came to 0.07 µM. Moreover, the selectivity ratio in [2] was determined as 55.

With `CC1(C)CC(=O)c2c(nc(-c3ccc([N+](=O)[O-])cc3)n2O)C1`, the IC50 in the data set on Cowpox virus was found to be 1.16 µM; in the data set on Variola virus it was 0.38 µM; with Vaccinia virus (setting [6]), 0.133 µM; in the data set on Ectromelia virus, 0.39 µM. In addition, the selectivity ratio in data set [3] came out at 373; in data set [4] it was 123; in [5], 358; in [2] it was 1070. Also, the CC50 at 96 h in data set [1] is 142 µM.

For the compound `COn1c(-c2ccc(C(F)(F)F)cc2)nc(C)c1C(C)=O`, the CC50 at 96 h in [1] came to 176 µM. In the data set on Vaccinia virus (setting [6]), the IC50 was 5.9 µM. Besides, the selectivity ratio in data set [2] amounted to 30.

As for `CC(=O)c1c(C)nc(-c2ccc([N+](=O)[O-])cc2)n1O`, the IC50 in the data set on Cowpox virus was determined as 5.9 µM; in the data set with Vaccinia virus (setting [6]), 0.651 µM; in the data set on Ectromelia virus, 1.3 µM. Besides, the CC50 at 96 h in [1] was determined as 28.3 µM. For the same compound, the selectivity ratio was under 8 in data set [4], 22 in data set [5] and 44 in data set [2].

Take `Cn1c2c([n+]([O-])c1-c1ccc([N+](=O)[O-])cc1)C(=O)CC(C)(C)C2`: in data set [1], the CC50 at 96 h was found to be 2440 µM. The IC50 in the data set on Vaccinia virus (setting [6]) was 183 µM. Also, the selectivity ratio in data set [2] worked out at 13.

On to `CC1(C)CC(=O)c2c(nc(-c3ccc([N+](=O)[O-])cc3)n2OCc2ccccc2)C1`, for which the figures for the IC50 in the data set on Cowpox virus, in the data set with Vaccinia virus (setting [6]) and in the data set with Ectromelia virus were 78.2 µM, 6.39 µM and 30.9 µM, respectively. For the same compound, the CC50 at 96 h in [1] was 1160 µM. The selectivity ratio in data set [4] came out at 15; in data set [5], 38; in [2], 182.

On to `CC(=O)c1c(C)n(C)c(-c2ccc([N+](=O)[O-])cc2)[n+]1[O-]`, for which the cytotoxic concentration (CC50) at 96 h in [1] was determined as 2980 µM. Further, in the data set with Vaccinia virus (vero), the IC50 entry is “Not_active”.

Take `CC(=O)c1c(C)nc(-c2ccc(N(C)C)cc2)n1O`: the CC50 at 96 h in data set [1] turned out to be 299 µM. Besides, the IC50 with Vaccinia virus (setting [6]) came out at 12.9 µM. For the same compound, the selectivity ratio in [2] is 23.

For the compound `COn1c(-c2ccc([N+](=O)[O-])cc2)nc(C)c1C(C)=O`, the IC50 was found to be 22.3 µM in the data set with Cowpox virus, 4.76 µM in the data set on Vaccinia virus (setting [6]) and 13.9 µM in the data set with Ectromelia virus. Also, the CC50 at 96 h in data set [1] was 444 µM. The selectivity ratio in [4] was 20; in [5], 32; in data set [2] it was 93.

Turning to `Cn1c2c([n+]([O-])c1-c1ccc(C(F)(F)F)cc1)C(=O)CC(C)(C)C2`, in [1], the CC50 at 96 h came to 2080 µM. Further, the IC50 with Vaccinia virus (setting [6]) worked out at 14.2 µM. In data set [2], the selectivity ratio was 146.

On to `COc1ccc(-c2nc(C)c(C(C)=O)n2OC)cc1`, for which the CC50 at 96 h in data set [1] came out at 357 µM. The IC50 in the data set on Vaccinia virus (setting [6]) came out at 207 µM. The selectivity ratio in data set [2] is under 8.

On to `Nc1ccn(C[C@@H](CO)OCP(=O)(O)O)c(=O)n1` [CIDOFOVIR ANHYDROUS], for which the IC50 turned out to be 48.2 µM with Cowpox virus, 43.1 µM with Variola virus and 39.4 µM in the data set on Ectromelia virus. Moreover, the selectivity ratio worked out at 26 in data set [3], 23 in data set [4], 28 in [5] and 34 in data set [2]. In data set [1], the CC50 at 96 h stood at 1110 µM.
